From ChEMBL document CHEMBL1275417, “Biological activities of novel gyrase inhibitors of the aminocoumarin class” (Antimicrob Agents Chemother, 2008)
Values after ≈ are worked out from the molar mass of the structure shown.

Columns and labels:
DNA gyrase subunit B = DNA gyrase subunit B (Escherichia coli, UniProt P0AES6); test: Inhibition of Escherichia coli JM109 DNA gyrase subunit B assessed as ATP hydrolysis by ATPase assay
[1] = target: DNA gyrase subunit A (Escherichia coli K-12) (UniProt P0AES4); test: Inhibition of Escherichia coli K-12 DNA gyrase A expressed in Escherichia coli DC2 assessed as compound concentration required for => 4-fold induction of luxCDABE operon by reported gene assay
Method in brief: (§1)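 E. coli DC2 carrying a gyrA or sulA promoter–luxCDABE (Photorhabdus) fusion plasmid. Grown overnight at 37°C in LB with 2 μg/ml tetracycline, then diluted 1:100 in LB without tetracycline and precultured 1.5 h at 37°C. Compounds were added from DMSO stocks to 1% final DMSO and incubated 5 h at 37°C. Bioluminescence was divided by A595, and induction factor is the treated/untreated ratio. The value is the lowest test concentration giving ≥4-fold induction.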

[2] = target: T1, Cell division inhibitor SulA (Escherichia coli K-12) (UniProt P0AFZ5); test: Inhibition of Escherichia coli K-12 DNA sulA expressed in Escherichia coli DC2 assessed as compound concentration required for => 4-fold induction of luxCDABE operon by reported gene assay; method in brief: as §1
T1 sequence (whole entry): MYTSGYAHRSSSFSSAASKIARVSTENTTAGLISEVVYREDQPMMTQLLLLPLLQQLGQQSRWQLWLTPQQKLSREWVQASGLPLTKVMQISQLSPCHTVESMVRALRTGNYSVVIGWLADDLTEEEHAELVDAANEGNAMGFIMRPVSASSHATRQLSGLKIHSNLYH

Staphylococcus aureus [3] = test: Antibacterial activity against Staphylococcus aureus ATCC 29213 by broth microdilution method; type: functional
Staphylococcus aureus [4] = test: Antibacterial activity against Staphylococcus aureus ATCC 43300 by broth microdilution method; type: functional
Staphylococcus aureus [5] = test: Antibacterial activity against Staphylococcus aureus 80CR5 by broth microdilution method; type: functional
Streptococcus pneumoniae [6] = test: Antibacterial activity against Streptococcus pneumoniae ATCC 49619 by broth microdilution method; type: functional
Streptococcus pneumoniae [7] = test: Antibacterial activity against Streptococcus pneumoniae SL336-T by broth microdilution method; type: functional
Streptococcus pneumoniae [8] = test: Antibacterial activity against Streptococcus pneumoniae TUPELO by broth microdilution method; type: functional
Enterococcus faecalis = test: Antibacterial activity against Enterococcus faecalis ATCC 29212 by broth microdilution method; type: functional
Enterococcus faecium = test: Antibacterial activity against Enterococcus faecium ATCC 19434 by broth microdilution method; type: functional
Escherichia coli [9] = test: Antibacterial activity against Escherichia coli ATCC 25922 by broth microdilution method; type: functional
Escherichia coli [10] = test: Antibacterial activity against Escherichia coli UB1005 by broth microdilution method; type: functional
Escherichia coli [11] = test: Antibacterial activity against Escherichia coli DC2 by broth microdilution method; type: functional
Klebsiella pneumoniae = test: Antibacterial activity against Klebsiella pneumoniae ATCC 27736 by broth microdilution method; type: functional
Pseudomonas aeruginosa [12] = test: Antibacterial activity against Pseudomonas aeruginosa ATCC 27853 by broth microdilution method; type: functional
Pseudomonas aeruginosa [13] = test: Antibacterial activity against Pseudomonas aeruginosa K799/WT by broth microdilution method; type: functional
Pseudomonas aeruginosa [14] = test: Antibacterial activity against Pseudomonas aeruginosa K799/61 by broth microdilution method; type: functional
[15] = target: DNA gyrase (Escherichia coli); test: Inhibition of Escherichia coli JM109 DNA gyrase assessed as DNA triple helix formation by supercoiling assay

SMILES | IC50 (DNA gyrase subunit B) | Activity [1] | Activity [2] | MIC (Staphylococcus aureus [3]) | MIC (Staphylococcus aureus [4]) | MIC (Staphylococcus aureus [5]) | MIC (Streptococcus pneumoniae [6]) | MIC (Streptococcus pneumoniae [7]) | MIC (Streptococcus pneumoniae [8]) | MIC (Enterococcus faecalis) | MIC (Enterococcus faecium) | MIC (Escherichia coli [9]) | MIC (Escherichia coli [10]) | MIC (Escherichia coli [11]) | MIC (Klebsiella pneumoniae) | MIC (Pseudomonas aeruginosa [12]) | MIC (Pseudomonas aeruginosa [13]) | MIC (Pseudomonas aeruginosa [14]) | IC50 [15]
CO[C@@H]1[C@@H](OC(=O)c2ccc(C)[nH]2)[C@@H](O)[C@H](Oc2ccc3c(O)c(NC(=O)/C=C/c4ccccc4)c(=O)oc3c2Cl)OC1(C)C | 90 nM | 6.3 µM | 3.1 µM | 0.25 µg/mL (≈ 0.391 µM) | 1 µg/mL (≈ 1.56 µM) | > 32 µg/mL | 8 µg/mL (≈ 12.5 µM) | 16 µg/mL (≈ 25 µM) | 16 µg/mL (≈ 25 µM) | 16 µg/mL (≈ 25 µM) | > 32 µg/mL | > 32 µg/mL | > 32 µg/mL | 32 µg/mL (≈ 50.1 µM) | > 32 µg/mL | > 32 µg/mL | > 32 µg/mL | 4 µg/mL (≈ 6.26 µM) | 34 nM
COc1cc(/C=C/C(=O)Nc2c(O)c3ccc(O[C@@H]4OC(C)(C)[C@H](OC)[C@@H](OC(=O)c5ccc(C)[nH]5)[C@H]4O)c(Cl)c3oc2=O)ccc1O | 263 nM | 6.3 µM | 3.1 µM | 0.5 µg/mL (≈ 0.73 µM) | 0.5 µg/mL (≈ 0.73 µM) | > 32 µg/mL | 8 µg/mL (≈ 11.7 µM) | 8 µg/mL (≈ 11.7 µM) | 16 µg/mL (≈ 23.4 µM) | 32 µg/mL (≈ 46.7 µM) | > 32 µg/mL | > 32 µg/mL | > 32 µg/mL | 16 µg/mL (≈ 23.4 µM) | > 32 µg/mL | > 32 µg/mL | > 32 µg/mL | 2 µg/mL (≈ 2.92 µM) | 43 nM
CO[C@@H]1[C@@H](OC(=O)c2ccc(C)[nH]2)[C@@H](O)[C@H](Oc2ccc3c(O)c(NC(=O)c4ccc(N)c(C)c4)c(=O)oc3c2C)OC1(C)C | 152 nM | 25 µM | 50 µM | 1 µg/mL (≈ 1.61 µM) | 1 µg/mL (≈ 1.61 µM) | > 32 µg/mL | 4 µg/mL (≈ 6.43 µM) | 4 µg/mL (≈ 6.43 µM) | 4 µg/mL (≈ 6.43 µM) | 8 µg/mL (≈ 12.9 µM) | > 32 µg/mL | > 32 µg/mL | > 32 µg/mL | > 32 µg/mL | > 32 µg/mL | > 32 µg/mL | > 32 µg/mL | 4 µg/mL (≈ 6.43 µM) | 44 nM
C=CCc1cc(C(=O)Nc2c(O)c3ccc(O[C@@H]4OC(C)(C)[C@H](OC)[C@@H](OC(=O)c5ccc(C)[nH]5)[C@H]4O)c(C)c3oc2=O)ccc1O | 116 nM | 1.6 µM | 3.1 µM | ≤ 0.06 µg/mL | ≤ 0.06 µg/mL | 16 µg/mL (≈ 24.7 µM) | 1 µg/mL (≈ 1.54 µM) | 2 µg/mL (≈ 3.08 µM) | 2 µg/mL (≈ 3.08 µM) | 8 µg/mL (≈ 12.3 µM) | > 32 µg/mL | > 32 µg/mL | > 32 µg/mL | 8 µg/mL (≈ 12.3 µM) | > 32 µg/mL | > 32 µg/mL | > 32 µg/mL | 0.5 µg/mL (≈ 0.771 µM) | 34 nM
COc1cc(C(=O)Nc2c(O)c3ccc(O[C@@H]4OC(C)(C)[C@H](OC)[C@@H](OC(=O)c5ccc(C)[nH]5)[C@H]4O)c(Cl)c3oc2=O)ccc1O | 122 nM | 25 µM | 6.3 µM | 1 µg/mL (≈ 1.52 µM) | 1 µg/mL (≈ 1.52 µM) | 32 µg/mL (≈ 48.6 µM) | 2 µg/mL (≈ 3.03 µM) | 4 µg/mL (≈ 6.07 µM) | 8 µg/mL (≈ 12.1 µM) | 16 µg/mL (≈ 24.3 µM) | > 32 µg/mL | > 32 µg/mL | > 32 µg/mL | 32 µg/mL (≈ 48.6 µM) | > 32 µg/mL | > 32 µg/mL | > 32 µg/mL | 1 µg/mL (≈ 1.52 µM) | 22 nM

Compounds with a lower IC50 (DNA gyrase subunit B), results first:

IC50 (DNA gyrase subunit B) | Activity [1] | Activity [2] | MIC (Staphylococcus aureus [3]) | MIC (Staphylococcus aureus [4]) | MIC (Staphylococcus aureus [5]) | MIC (Streptococcus pneumoniae [6]) | MIC (Streptococcus pneumoniae [7]) | MIC (Streptococcus pneumoniae [8]) | MIC (Enterococcus faecalis) | MIC (Enterococcus faecium) | MIC (Escherichia coli [9]) | MIC (Escherichia coli [10]) | MIC (Escherichia coli [11]) | MIC (Klebsiella pneumoniae) | MIC (Pseudomonas aeruginosa [12]) | MIC (Pseudomonas aeruginosa [13]) | MIC (Pseudomonas aeruginosa [14]) | IC50 [15] | SMILES
73 nM | 3.1 µM | 3.1 µM | 2 µg/mL (≈ 2.8 µM) | 4 µg/mL (≈ 5.6 µM) | > 32 µg/mL | 4 µg/mL (≈ 5.6 µM) | 8 µg/mL (≈ 11.2 µM) | 16 µg/mL (≈ 22.4 µM) | 32 µg/mL (≈ 44.8 µM) | > 32 µg/mL | > 32 µg/mL | > 32 µg/mL | 16 µg/mL (≈ 22.4 µM) | > 32 µg/mL | > 32 µg/mL | > 32 µg/mL | 1 µg/mL (≈ 1.4 µM) | 41 nM | CO[C@@H]1[C@@H](OC(=O)c2ccc(C)[nH]2)[C@@H](O)[C@H](Oc2ccc3c(O)c(NC(=O)c4ccc(O)c(NC(=O)C(C)C)c4)c(=O)oc3c2Cl)OC1(C)C
65 nM | 13 µM | 6.3 µM | 0.125 µg/mL (≈ 0.19 µM) | 0.25 µg/mL (≈ 0.38 µM) | 32 µg/mL (≈ 48.7 µM) | 4 µg/mL (≈ 6.09 µM) | 8 µg/mL (≈ 12.2 µM) | 8 µg/mL (≈ 12.2 µM) | 16 µg/mL (≈ 24.4 µM) | > 32 µg/mL | > 32 µg/mL | > 32 µg/mL | 16 µg/mL (≈ 24.4 µM) | > 32 µg/mL | > 32 µg/mL | > 32 µg/mL | 1 µg/mL (≈ 1.52 µM) | 17 nM | CO[C@@H]1[C@@H](OC(=O)c2ccc(C)[nH]2)[C@@H](O)[C@H](Oc2ccc3c(O)c(NC(=O)c4cc(C)c(O)c(C)c4)c(=O)oc3c2Cl)OC1(C)C
84 nM | 3.1 µM | 12.5 µM | 0.125 µg/mL (≈ 0.19 µM) | 0.25 µg/mL (≈ 0.379 µM) | 32 µg/mL (≈ 48.6 µM) | 2 µg/mL (≈ 3.03 µM) | 4 µg/mL (≈ 6.07 µM) | 16 µg/mL (≈ 24.3 µM) | 32 µg/mL (≈ 48.6 µM) | > 32 µg/mL | > 32 µg/mL | > 32 µg/mL | 8 µg/mL (≈ 12.1 µM) | > 32 µg/mL | > 32 µg/mL | > 32 µg/mL | 2 µg/mL (≈ 3.03 µM) | 20 nM | CO[C@@H]1[C@@H](OC(=O)c2ccc(C)[nH]2)[C@@H](O)[C@H](Oc2ccc3c(O)c(NC(=O)c4ccc(SC)cc4)c(=O)oc3c2Cl)OC1(C)C
84 nM | 3.1 µM | 1.6 µM | ≤ 0.06 µg/mL | ≤ 0.06 µg/mL | 32 µg/mL (≈ 49.2 µM) | 2 µg/mL (≈ 3.07 µM) | 2 µg/mL (≈ 3.07 µM) | 4 µg/mL (≈ 6.15 µM) | 16 µg/mL (≈ 24.6 µM) | > 32 µg/mL | > 32 µg/mL | > 32 µg/mL | 8 µg/mL (≈ 12.3 µM) | > 32 µg/mL | > 32 µg/mL | > 32 µg/mL | 0.5 µg/mL (≈ 0.768 µM) | 19 nM | CCCc1cc(C(=O)Nc2c(O)c3ccc(O[C@@H]4OC(C)(C)[C@H](OC)[C@@H](OC(=O)c5ccc(C)[nH]5)[C@H]4O)c(C)c3oc2=O)ccc1O
